A word on the EC50: it is the concentration needed to bring the measured effect to its halfway point.

Entries after “also recorded” stand apart in the source; their conditions may differ. Like-named read-outs stand apart in the source and are kept apart here.

Data on 5 compounds can be found in publication PMC7080202 (Medicinal Chemistry Research, 2013).

The test system of one data set is Vaccinia virus. Put plainly: microbe, parasite or virus in culture. The conditions noted are these: read-out: EC50 Vaccinia virus. It is filed as cell-based.
A further data set concerns HeLa cell cultures. Put plainly: Cytotoxicity. It counts as cell-based. The procedure, abridged: (§1)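 Cell cultures incubated with varying concentrations of test compound, then examined by microscopy. MCC is the lowest concentration that causes a microscopically detectable alteration of normal cell morphology. HEL, Vero and HeLa lines were monitored regularly for mycoplasma and found free of it.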

In another data set the test system is Sindbis virus. Put plainly: microbe, parasite or virus in culture. It is filed as cell-based. The settings on record: read-out: Antiviral activity EC50 Sindbis virus.
Data set [1] concerns Human embryonic lung cell cultures. Put plainly: Cytotoxicity. It counts as cell-based. In short, it runs like this: as §1
Data set [2] has as its system Crandell-Rees feline kidney cells. Put plainly: Cytotoxicity. It is filed as cell-based.
A further data set concerns Punta Toro virus. Put plainly: microbe, parasite or virus in culture. It counts as cell-based. The conditions noted are these: read-out: Antiviral activity EC50 Punta Toro virus.
For another data set, the system named is Influenza A H1N1 subtype. Put plainly: Anti-influenza virus activity, influenza A H1N1 in MDCK cells. It is filed as cell-based, influenza A virus A/Puerto Rico/8/34 (H1N1). The conditions noted are these: for EC50: read-out: Antiviral EC50 Influenza A H1N1 subtype MTS, MDCK cells, MTS; for anti-influenza activity (in words): H1N1, H3N2 and influenza B, below the non-toxic concentration of 100 µM.

The subject of data set [3] is Vesicular stomatitis virus. Put plainly: microbe, parasite or virus in culture. The settings on record: read-out: EC50 Vesicular stomatitis virus. It counts as cell-based.
The subject of the next data set is Para-influenza-3 virus. Put plainly: organism not typed. It is filed as cell-based, parainfluenza-3 virus. The conditions noted are these: read-out: Antiviral activity EC50 Para-influenza-3 virus.
Data set [4] deals with Coxsackie virus B4. Put plainly: microbe, parasite or virus in culture. It counts as cell-based. The settings on record: read-out: Antiviral activity EC50 Coxsackie virus B4.
For another data set, the system named is MDCK cells. The settings on record: for Cytotoxicity Minimum cytotoxic concentration: microscopically detectable alteration of normal cell morphology; for CC50: read-out: Cytotoxicity CC50, MTS assay. On the technique in general: Tetrazolium assays rely on reduction of a dye to a coloured formazan, in cell work by metabolically active cells.
A further data set has as its system Reovirus-1. The experiment in a line: organism not typed. It counts as cell-based. The settings on record: read-out: Antiviral activity EC50 Reovirus-1.
In the next data set the test system is Influenza A H3N2 subtype. The experiment in a line: Anti-influenza virus activity, influenza A H3N2 in MDCK cells. It counts as cell-based, influenza A virus A/Hong Kong/7/87 (H3N2). The settings on record: read-out: Antiviral EC50 Influenza A H3N2 subtype MTS.
In another data set the test system is Feline corona virus. Put plainly: Antiviral CPE assay, feline corona virus in CRFK cells. It is filed as cell-based, feline coronavirus (FIPV). The conditions noted are these: read-out: EC50 Feline corona virus; CRFK cell culture.
The subject of data set [5] is Coxsackie virus B4. Put plainly: microbe, parasite or virus in culture. It counts as cell-based. The conditions noted are these: read-out: Antiviral activity EC50 Coxsackie virus B4. This is another data set of the same source.
The subject of data set [6] is Herpes simplex virus-1 (KOS). The experiment in a line: microbe, parasite or virus in culture. It is filed as cell-based, herpes simplex virus type 1. The settings on record: read-out: EC50 Herpes simplex virus-1 (KOS).
For data set [7], the system named is Herpes simplex virus-2 (G). Put plainly: microbe, parasite or virus in culture. It counts as cell-based, herpes simplex virus type 2. The settings on record: read-out: EC50 Herpes simplex virus-2 (G).
The subject of a further data set is Feline herpes virus. The experiment in a line: Antiviral CPE assay, feline herpes virus in CRFK cells. It counts as cell-based. The conditions noted are these: read-out: EC50 Feline herpes virus.
The subject of data set [8] is Herpes simplex virus-1TK-KOS ACV^r. The experiment in a line: microbe, parasite or virus in culture. It counts as cell-based, herpes simplex virus type 1. The settings on record: read-out: EC50 Herpes simplex virus-1TK-KOS ACV^r.
The next data set concerns Vero cell cultures. The experiment in a line: Cytotoxicity. It counts as cell-based. In short, it runs like this: as §1
A further data set deals with Influenza B. Put plainly: Anti-influenza virus activity, influenza B in MDCK cells. It counts as cell-based, influenza B virus B/Hong Kong/5/72.
The test system of data set [9] is Vesicular stomatitis virus. It is filed as cell-based. The conditions noted are these: read-out: Antiviral activity EC50 Vesicular stomatitis virus.
In data set [10] the test system is Cytomegalovirus Davis strain. Put plainly: microbe, parasite or virus in culture. The conditions noted are these: Human betaherpesvirus 5, HEL, read-out: EC50 Cytomegalovirus Davis strain. It counts as cell-based.
The nature of the next data set: in vitro. The settings on record: dog.
The subject of data set [11] is mouse-skin papillomas induced by DMBA and TPA. Put plainly: Two-stage mouse-skin carcinogenesis test. It is filed as in vivo. In short, it runs like this: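 Specific pathogen-free female ICR mice, 6 weeks old, about 30 g, 15 per group, kept at 24 ± 2 °C. Shaved backs were initiated with DMBA (100 μg, 390 nmol) in 0.1 ml acetone. One week later, TPA (1 μg, 1.7 nmol) in acetone was applied twice weekly. Test compound (85 nmol) in 0.1 ml acetone was applied topically 1 h before each TPA. Papillomas were scored weekly for 20 weeks as % mice bearing papillomas and mean papillomas per mouse.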

The mark [12] stands for this setting: read-out: Antiviral EC50 Influenza B MTS, MDCK cells, MTS.
The mark [13] stands for this setting: Vesicular stomatitis virus, HEL.
The mark [14] stands for this setting: Influenza B virus, MDCK, read-out: Antiviral EC50 Influenza B MTS.
The mark [15] stands for this setting: Influenza B virus, MDCK, read-out: Antiviral EC50 Influenza B Visual CPE score.

“1-({[4-(dimethylamino)phenyl]methylidene}amino)-3-{[(3Z)-2-oxo-2,3-dihydro-1H-indol-3-ylidene]amino}thiourea [4c]”: the concentration for a half-maximal effect (EC50) (in the data set on Vaccinia virus; in the data set on Sindbis virus (Vero cell cultures); in the data set on Punta Toro virus (Vero cell cultures); with Influenza A H1N1 subtype; in data set [3]; in the data set with Para-influenza-3 virus) was > 100 µM throughout. The EC50 (in the data set on Coxsackie virus B4 [4] (Vero cell cultures); with Reovirus-1 (Vero cell cultures); with Influenza A H3N2 subtype; with Feline corona virus; in the data set on Coxsackie virus B4 [5] (HeLa cell cultures); in data set [6] (HEL cell culture)) was > 100 µM in each case. The EC50 (in data set [7] (HEL cell culture); in the data set on Feline herpes virus (CRFK cell culture); in data set [8] (HEL cell culture); with Influenza B (setting [12]); in [9]) was > 100 µM throughout. In addition, the Minimum cytotoxic concentration in the data set with HeLa cell cultures is >100 µM; in data set [1], ≥100 µM; in data set [2], >100 µM; in the data set with Vero cell cultures it was >100 µM. The “Cytotoxicity Minimum cytotoxic concentration” value in the data set with MDCK cells is on record as >100. For the same compound, the CC50 in the data set on MDCK cells is > 100 µM.

On to “1-{[(3,4-Dimethoxyphenyl)methylidene]amino}-3-{[(3Z)-2-oxo-2,3-dihydro-1H-indol-3-ylidene]amino}thiourea [4f]”, for which the half-maximal effective concentration (EC50) is > 20 µM in the data set on Vaccinia virus; > 20 µM with Sindbis virus (Vero cell cultures); > 20 µM in the data set with Punta Toro virus (Vero cell cultures); 37 ± 25 µM in the data set on Influenza A H1N1 subtype; > 20 µM in data set [3]; > 20 µM with Para-influenza-3 virus. The 50% effective concentration (EC50) is > 20 µM in the data set with Coxsackie virus B4 [4] (Vero cell cultures); > 20 µM with Reovirus-1 (Vero cell cultures); 27 ± 7.3 µM in the data set on Influenza A H3N2 subtype; > 100 µM with Feline corona virus; > 100 µM with Coxsackie virus B4 [5] (HeLa cell cultures); > 20 µM in data set [6] (HEL cell culture). For the same compound, the EC50 was > 20 µM in data set [7] (HEL cell culture); > 100 µM in the data set on Feline herpes virus (CRFK cell culture); > 20 µM in data set [8] (HEL cell culture); 37 ± 8.75 µM with Influenza B (setting [12]); > 100 µM in [9]. Further, the Minimum cytotoxic concentration in the data set on HeLa cell cultures was >100 µM; in [1], 100 µM; in data set [2], 100 µM; in the data set with Vero cell cultures, ≥20 µM. In addition, the “anti-influenza activity (in words)” value in the data set with Influenza A H1N1 subtype is “some activity”. The “Cytotoxicity Minimum cytotoxic concentration” value in the data set with MDCK cells is on record as >100. The CC50 in the data set on MDCK cells is > 100 µM.

In the case of `Cc1ccc2c(c1)/C(=N/NC(=O)N/N=C1\C(=O)Nc3ccc(C)cc31)C(=O)N2` [6c, 1,3-Bis({[(3Z)-5-methyl-2-oxo-2,3-dihydro-1H-indol-3-ylidene]amino})urea], the EC50 was > 100 µM in the data set on Vaccinia virus (Orthopoxvirus vaccinia, HEL); > 100 µM in data set [10]; > 20 µM in the data set with Sindbis virus (Sindbis virus, Vero); > 20 µM in the data set with Punta Toro virus (Punta Toro virus, Vero); > 100 µM in data set [3] (setting [13]); > 20 µM with Para-influenza-3 virus (Vero). In addition, the EC50 with Coxsackie virus B4 [4] (Enterovirus B, B4, Vero) was > 20 µM; with Reovirus-1 (Vero) it was > 20 µM; in the data set on Coxsackie virus B4 [5] (Enterovirus B, B4, HeLa), > 100 µM; in data set [6] (Human alphaherpesvirus 1, HEL) it was > 100 µM; in data set [7] (Human alphaherpesvirus 2, HEL), > 100 µM; in the data set with Feline herpes virus (CRFK), 55.1 µM. Further, the EC50 was > 100 µM in data set [8] (Human alphaherpesvirus 1, HEL); > 20 µM in the data set with Influenza B (setting [14]); > 20 µM in the data set with Influenza B (setting [15]). The Minimum cytotoxic concentration in the data set on HeLa cell cultures was >100 µM; in data set [1], >100 µM; in data set [2] it was >100 µM; with Vero cell cultures, 100 µM. Further, the “Cytotoxicity Minimum cytotoxic concentration” value in the data set with MDCK cells is recorded as ≥20. Also, the CC50 in the data set “in vitro” was 46 µM. Also, the “chemoprevention / anti-tumor promoting activity (in words)” value in [11] (85 nmol topical) is listed as “highest chemoprevention activity; also recorded: stronger chemoprevention activity”. For the same compound, the “percentage of papilloma-bearing mice” value is recorded as 40–70% in data set [11] (85 nmol topical before each TPA, during weeks 10–15); 90% in data set [11] (85 nmol topical, week 18); 100% in data set [11] (85 nmol topical, week 20). The compound also had a papillomas/mouse in [11] (85 nmol topical, week 20) of 5.1 papillomas/mouse.

Consider `O=C(N/N=C1\C(=O)Nc2ccc([N+](=O)[O-])cc21)N/N=C1\C(=O)Nc2ccc([N+](=O)[O-])cc21` [6d, 1,3-Bis({[(3Z)-5-nitro-2-oxo-2,3-dihydro-1H-indol-3-ylidene]amino})urea], for which the half-maximal effective concentration (EC50) in the data set on Vaccinia virus (Orthopoxvirus vaccinia, HEL) is > 100 µM; in data set [10], > 100 µM; with Sindbis virus (Sindbis virus, Vero) it was > 100 µM; in the data set on Punta Toro virus (Punta Toro virus, Vero), > 100 µM; in data set [3] (setting [13]), > 100 µM; in the data set on Para-influenza-3 virus (Vero), > 100 µM. Besides, the EC50 is > 100 µM with Coxsackie virus B4 [4] (Enterovirus B, B4, Vero); > 100 µM with Reovirus-1 (Vero); > 100 µM with Coxsackie virus B4 [5] (Enterovirus B, B4, HeLa); > 100 µM in [6] (Human alphaherpesvirus 1, HEL); > 100 µM in data set [7] (Human alphaherpesvirus 2, HEL); > 100 µM in the data set on Feline herpes virus (CRFK). In addition, the half-maximal effective concentration (EC50) in data set [8] (Human alphaherpesvirus 1, HEL) was > 100 µM; with Influenza B (setting [14]), 38 ± 1.3 µM; in the data set on Influenza B (setting [15]), 47 ± 2.5 µM. Moreover, the Minimum cytotoxic concentration is >100 µM with HeLa cell cultures, ≥100 µM in [1], >100 µM in data set [2] and >100 µM in the data set on Vero cell cultures. Also, the “anti-influenza activity (in words)” value with Influenza A H1N1 subtype is reported as “some activity”. The “Cytotoxicity Minimum cytotoxic concentration” value with MDCK cells was >100. The CC50 in “in vitro” is > 100 µM.

Consider `O=C1Nc2ccccc2/C1=N/NC(=S)N/N=C1\C(=O)Nc2ccccc21` [6e, 1,3-Bis({[(3Z)-2-oxo-2,3-dihydro-1H-indol-3-ylidene]amino})thiourea], for which the concentration for a half-maximal effect (EC50) with Vaccinia virus (Orthopoxvirus vaccinia, HEL) is > 100 µM; in data set [10], > 20 µM; in data set [3] (setting [13]) it was > 100 µM; in the data set with Coxsackie virus B4 [5] (Enterovirus B, B4, HeLa) it was > 100 µM; in data set [6] (Human alphaherpesvirus 1, HEL), > 100 µM; in data set [7] (Human alphaherpesvirus 2, HEL), > 100 µM. For the same compound, the concentration for a half-maximal effect (EC50) in the data set on Feline herpes virus (CRFK) was > 100 µM; in [8] (Human alphaherpesvirus 1, HEL), > 100 µM; with Influenza B (setting [14]), 48 ± 31 µM; in the data set on Influenza B (setting [15]), 39 ± 5.5 µM. The Minimum cytotoxic concentration is >100 µM with HeLa cell cultures, 100 µM in data set [1], >100 µM in [2] and 100 µM with Vero cell cultures. The “anti-influenza activity (in words)” value with Influenza A H1N1 subtype is “some activity”. In the data set on MDCK cells, the “Cytotoxicity Minimum cytotoxic concentration” value is on record as >100. For the same compound, in the data set “in vitro”, the CC50 was > 100 µM.
